Data on nine compounds can be found in ChEMBL document CHEMBL1155605, “Effect of lichen metabolites on thylakoid electron transport and photophosphorylation in isolated spinach chloroplasts” (J Nat Prod, 2000).

SMILES strings stand for the structures. Activity calls are given as the source filed them. No cut-off for these calls is given here. Where only a bound is given, the exact number is not on record here.

The subject of test [1] is Echinochloa crus-galli. In words: Phytogrowth-inhibitory activity against Echinochloa crusgalli assessed as inhibition of seedling growth. The format is functional, organism-based. In short, it runs like this: (§1)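 Petri-dish seed assay at 28 °C, run at 1, 10, 100 and 1000 µg/mL with 2,4-D as positive control. Data analysed by ANOVA (p<0.05). IC50 in molar units obtained by Probit analysis of percent radicle growth inhibition.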

Test [2] concerns Amaranthus hypochondriacus. The test can be described thus: Phytogrowth-inhibitory activity against Amaranthus hypochondriacus assessed as inhibition of seedling growth. The test is classed as functional, organism-based. In short, it runs like this:
as §1

Test [3] concerns Amaranthus hypochondriacus. The test can be described thus: Phytogrowth-inhibitory activity against Amaranthus hypochondriacus assessed as inhibition of seedling germination. The test is classed as functional, organism-based.
Test [4] concerns Echinochloa crus-galli. The test can be described thus: Phytogrowth-inhibitory activity against Echinochloa crusgalli assessed as inhibition of seedling germination. The format is functional, organism-based.
Test [5] concerns Spinacia oleracea. In words: Effect on uncoupled photosystem 2 of spinach chloroplast assessed as inhibition of electron transport rate of water to silicomolybdate at 100 uM relative to control. In short, it runs like this: (§2)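 Intact thylakoids from market spinach leaves, stored dark 1 h at 0 °C. Uncoupled medium: 100 mM sorbitol, 5 mM MgCl2, 10 mM KCl, 15 mM tricine pH 8.0, 0.5 mM KCN, 300 µM ferricyanide, 1 µM DBMIB, 100 µM DCPIP, 6 mM NH4Cl, plus 200 µM SiMo and 10 µM DCMU. O2 evolution by Clark electrode under filtered actinic light for 2 min. Activity expressed relative to control.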

Test [6] relates to Spinacia oleracea. In words: Effect on uncoupled photosystem 2 of spinach leaves chloroplast assessed as inhibition of electron transport from water to 2,6-dichlorophenol indophenol at 300 uM relative to control. The essentials:
(§3)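 Uncoupled PSII as DCPIP-supported O2 evolution, monitored polarographically with a Clark electrode. Spinach thylakoids in 100 mM sorbitol, 5 mM MgCl2, 10 mM KCl, 15 mM tricine pH 8.0 and 0.5 mM KCN. Ferricyanide 300 µM replaces MV; 1 µM DBMIB, 100 µM DCPIP and 6 mM NH4Cl added. Illumination 2 min through 1% CuSO4 filter. Activity relative to control.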

Test [7] has as its system Spinacia oleracea. In words: Inhibition of photophosphorylation in spinach leaves chloroplast assessed as inhibition of noncyclic electron transport from water to methyl viologen in uncoupled condition. The format is functional. The essentials: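 Water→0.05 mM MV O2 uptake measured with a Clark electrode in basal medium (15 mM tricine pH 8.0, 0.5 mM KCN) plus 6 mM NH4Cl as uncoupler, with 2 min actinic illumination. Compounds at 50–300 µM. I50 from the percent-activity versus concentration plot.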

Test [8] relates to Spinacia oleracea. In words: Effect on uncoupled photosystem 2 of spinach leaves chloroplast assessed as inhibition of electron transport from diphenylcarbazide to 2,6-dichlorophenol indophenol at 150 uM relative to control. The essentials:
(§4)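 Tris-treated (0.8 M, pH 8.0) spinach thylakoids in uncoupled medium with 200 µM DPC, 100 µM DCPIP, 1 µM DBMIB and 6 mM NH4Cl. DCPIP reduction followed spectrophotometrically. Activity expressed relative to control.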

Test [9] has as its system Spinacia oleracea. In words: Effect on uncoupled photosystem 2 of spinach leaves chloroplast assessed as inhibition of electron transport from diphenylcarbazide to 2,6-dichlorophenol indophenol at 300 uM relative to control. In short, it runs like this: as §4
In test [10] the test system is Spinacia oleracea. In words: Effect on uncoupled photosystem 2 of spinach leaves chloroplast assessed as inhibition of electron transport from diphenylcarbazide to 2,6-dichlorophenol indophenol at 50 uM relative to control. The essentials:
as §4

Test [11] concerns Spinacia oleracea. The test can be described thus: Effect on uncoupled photosystem 2 of spinach chloroplast assessed as inhibition of electron transport rate of water to silicomolybdate at 250 uM relative to control. The essentials:
as §2

In test [12] the test system is Spinacia oleracea. The test can be described thus: Effect on uncoupled photosystem 2 of spinach leaves chloroplast assessed as inhibition of electron transport from diphenylcarbazide to 2,6-dichlorophenol indophenol at 100 uM relative to control. The essentials:
as §4

The subject of test [13] is Spinacia oleracea. The test can be described thus: Effect on uncoupled photosystem 2 of spinach chloroplast assessed as inhibition of electron transport rate of water to silicomolybdate at 200 uM relative to control. In short, it runs like this: as §2
The subject of test [14] is Spinacia oleracea. The test can be described thus: Effect on uncoupled photosystem 2 of spinach leaves chloroplast assessed as inhibition of electron transport from diphenylcarbazide to 2,6-dichlorophenol indophenol at 250 uM relative to control. In short, it runs like this:
as §4

Test [15] has as its system Spinacia oleracea. The test can be described thus: Effect on uncoupled photosystem 2 of spinach chloroplast assessed as inhibition of electron transport rate of water to silicomolybdate at 50 uM relative to control. The essentials: as §2
For test [16], the system named is Spinacia oleracea. In words: Effect on uncoupled photosystem 2 of spinach leaves chloroplast assessed as inhibition of electron transport from water to 2,6-dichlorophenol indophenol at 250 uM relative to control. The essentials: as §3
The subject of test [17] is Spinacia oleracea. In words: Effect on uncoupled photosystem 2 of spinach leaves chloroplast assessed as inhibition of electron transport from water to 2,6-dichlorophenol indophenol at 150 uM relative to control. The essentials:
as §3

Test [18] in a line: Inhibition of light-dependent proton uptake in spinach leaves chloroplast. The format is functional, Spinacia oleracea. The following applies: read-out: I50. The essentials:
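Light-driven proton uptake recorded as a pH rise from 8.0 to 8.1 with a combination microelectrode on an expanded-scale potentiometer. Medium: 100 mM sorbitol, 5 mM MgCl2, 10 mM KCl, 1 mM tricine pH 8.0, 0.05 mM MV. Compounds at 50–300 µM. I50 read from the plot of percent activity against concentration.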

Test [19] relates to Spinacia oleracea. In words: Effect on uncoupled photosystem 2 of spinach leaves chloroplast assessed as inhibition of electron transport from water to 2,6-dichlorophenol indophenol at 200 uM relative to control. The essentials: as §3
The nature of test [20]: Inhibition of photosynthetic phosphorylation from water to methyl viologen in spinach leaves chloroplast. The test is classed as functional, Spinacia oleracea. The following applies: read-out: I50. In short, it runs like this: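 ATP synthesis determined titrimetrically by pH change, with 0.05 mM MV as Hill acceptor in 100 mM sorbitol, 5 mM MgCl2, 10 mM KCl, 1 mM tricine pH 8.0. Compounds at 50–300 µM; DCMU at 0.01–10.0 µM as reference. I50 extrapolated from the percent-activity versus concentration plot.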

In test [21] the test system is Spinacia oleracea. The test can be described thus: Effect on uncoupled photosystem 2 of spinach leaves chloroplast assessed as inhibition of electron transport from water to 2,6-dichlorophenol indophenol at 50 uM relative to control. In short, it runs like this: as §3
Test [22] has as its system Spinacia oleracea. In words: Effect on uncoupled photosystem 2 of spinach chloroplast assessed as inhibition of electron transport rate of water to silicomolybdate at 150 uM relative to control. In short, it runs like this: as §2
Test [23] has as its system Spinacia oleracea. The test can be described thus: Effect on uncoupled photosystem 2 of spinach leaves chloroplast assessed as inhibition of electron transport from water to 2,6-dichlorophenol indophenol at 100 uM relative to control. The essentials:
as §3

In test [24] the test system is Spinacia oleracea. In words: Effect on uncoupled photosystem 2 of spinach chloroplast assessed as inhibition of electron transport rate of water to silicomolybdate at 300 uM relative to control. In short, it runs like this: as §2
In test [25] the test system is Spinacia oleracea. In words: Effect on uncoupled photosystem 2 of spinach leaves chloroplast assessed as inhibition of electron transport from diphenylcarbazide to 2,6-dichlorophenol indophenol at 200 uM relative to control. In short, it runs like this:
as §4

Turning to `COC(=O)c1c(C)cc(O)c(C)c1O` [ATRARIC ACID], the IC50 turned out to be 610 µM in the test with Echinochloa crus-galli [1], 320 µM in test [2], 760 µM in test [3] and 1100 µM in the test on Echinochloa crus-galli [4].

Consider `Cc1cc(O)cc(OC(=O)c2c(C)cc(O)cc2O)c1` [LECANORIN], for which the Activity stood at 25 in the test with Spinacia oleracea [5]; 88.9 in the test with Spinacia oleracea [8]; 135 in the test on Spinacia oleracea [9]; 93.6 in the test with Spinacia oleracea [10]; 86.9 with Spinacia oleracea [12]; 112 in the test on Spinacia oleracea [14]. In addition, the Activity in the test on Spinacia oleracea [15] is 59.1; in the test with Spinacia oleracea [17], 15.7; in the test with Spinacia oleracea [21] it was 64.3; in the test on Spinacia oleracea [22], 8.4; with Spinacia oleracea [23], 37.5; in the test on Spinacia oleracea [25] it was 96. Further, the IC50 stood at 180 µM with Echinochloa crus-galli [1]; 580 µM in test [2]; 140 µM in test [18]; 760 µM in [3]; 136 µM in test [20]; 710 µM in the test on Echinochloa crus-galli [4]. In addition, the outcome in the test with Spinacia oleracea [6], in the test on Spinacia oleracea [7], with Spinacia oleracea [11], with Spinacia oleracea [13], in the test with Spinacia oleracea [16] and in the test with Spinacia oleracea [19] was Active. For the same compound, in the test on Spinacia oleracea [24], the outcome was Active.

In the case of `COC(=O)c1c(C)cc(O)c(C=O)c1O` [METHYL HAEMATOMMATE], in the test with Echinochloa crus-galli [1], the IC50 was determined as 29 µM.

In the case of `CN(C)C(=O)Nc1ccc(Cl)c(Cl)c1` [DCMU], the IC50 in test [20] worked out at 0.14 µM.

Turning to `COC(=O)c1c(C)cc(O)cc1O` [METHYL ORSELLINATE], the IC50 was found to be 310 µM in the test with Echinochloa crus-galli [1], 290 µM in test [2], 360 µM in [3] and 680 µM with Echinochloa crus-galli [4].

As to `COc1cc(C)c2c(=O)c3c(O)cc(OC)cc3oc2c1` [LICHEXANTHONE], the IC50 (in the test on Echinochloa crus-galli [1]; in test [2]; in test [3]; in the test on Echinochloa crus-galli [4]) was greater than 2000 µM each time.

As to `Cc1cc(OC(=O)c2c(C)cc(OC(=O)c3c(C)cc(O)cc3O)cc2O)cc(O)c1C(=O)O` [GYROPHORIC ACID], the Activity was determined as 79.9 in the test with Spinacia oleracea [5]; 40.3 in the test with Spinacia oleracea [8]; 17.9 with Spinacia oleracea [9]; 84.3 in the test with Spinacia oleracea [10]; 58.5 in the test on Spinacia oleracea [12]; 41 in the test on Spinacia oleracea [13]. In addition, the Activity is 29.9 in the test with Spinacia oleracea [14]; 93.4 in the test with Spinacia oleracea [15]; 4.1 in the test on Spinacia oleracea [16]; 31.3 in the test on Spinacia oleracea [17]; 16.8 in the test with Spinacia oleracea [19]; 72.1 with Spinacia oleracea [21]. In addition, the Activity with Spinacia oleracea [22] came to 62.5; in the test on Spinacia oleracea [23], 49.7; with Spinacia oleracea [25] it was 33.8. Also, the IC50 with Echinochloa crus-galli [1] turned out to be 2000 µM; in test [2] it was 2000 µM; in test [18], 59.7 µM; in test [3], 2000 µM; in [20], 87.1 µM; with Echinochloa crus-galli [4], 2000 µM. For the same compound, the outcome in the test on Spinacia oleracea [6], with Spinacia oleracea [7], in the test on Spinacia oleracea [11] and in the test with Spinacia oleracea [24] was Active.

As to `O=C(O)COc1ccc(Cl)cc1Cl` [2,4-DICHLOROPHENOXYACETIC ACID], the IC50 with Echinochloa crus-galli [1] was greater than 230 µM; in [3], 880 µM; in the test on Echinochloa crus-galli [4], greater than 230 µM.

With `Cc1cc(O)cc(O)c1` [ORCINOL], the IC50 in the test with Echinochloa crus-galli [1] was 1100 µM; in [2], 1000 µM; in [3] it was 1700 µM; with Echinochloa crus-galli [4] it was greater than 8100 µM.
